PfG6PD inh = PfG6PD (Plasmodium falciparum) enzyme inhibition | 350,000 compounds, 0.78% hits | inhibition, % at 20 µM | PfGluPho enzyme, NADPH resazurin-diaphorase fluorescence;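 active = inhibition reaching at least a set limit at 20 µM in the primary screen, cut at about 59% in these data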;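 also: 0% = DMSO wells with substrate and 100% = DMSO wells lacking glucose-6-phosphate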
G6PDH counter = L. mesenteroides G6PDH inhibition counter-screen; 200,000 compounds, 0.12% hits; Purified L. mesenteroides G6PDH, diaphorase/resazurin coupled fluorescence, 45 min; AID 1020; inhibition, % at 5 µM
Diaphorase inh = diaphorase inhibition or chemical oxidation counter-screen | diaphorase resazurin-to-resorufin fluorescence, NADH, 16 min; bacterial (C. kluyveri) enzyme, not human | AID 1217 | 190,000 compounds, 0.69% hits | inhibition, % at 20 µM;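 active = primary screen inhibition at 20 µM above a set limit, cut at about 50% in these data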;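 also: plate controls were DMSO with full reaction for no effect and wells lacking NADH for full effect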
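material = Clostridium kluyveri diaphorase enzyme | amount = 0.14 U/mL diaphorase, enzyme working solution | schedule = incubation 16 min, room temperature | detection = fluorescence of resorufin formed from resazurin, Ex 544/Em 590 nm | benchmarks = positive control minus NADH, DMSO neutral control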
Diaphorase act = diaphorase activation or chemical reduction counter-screen; 190,000 compounds, 0.005% hits; Diaphorase/resazurin coupled assay, resorufin fluorescence, 16 min; stronger effect = higher value; 1 = vehicle wells, 0 = NADH-free wells; activation factor at 20 µM;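 active = diaphorase activity raised at least twofold by the compound at 20 µM; inactive = activation factor below 2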
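Material: Clostridium kluyveri diaphorase, purified enzyme; Quantity: enzyme 0.07 U/mL final; Medium: HEPES pH 7.4 buffer with MgCl2 and Tween 20; Dosing: single compound dose of 20 µM, 1% DMSO final; Schedule: 16 min reaction at room temperature; Measured by: red resorufin fluorescence at 544/590 nm excitation/emission.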
Redox H2O2 prof = compounds producing H2O2 with reducing agent – biochemical, NIH compound library profiling, artefact control for MLSCN library redox annotation, primary screen; DTT-dependent redox cycling H2O2, phenol red/HRP absorbance; 100% = 100 µM peroxide control, 0% = buffer; activation, % at 10 µM; 200,000 compounds, 0.03% hits;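 active = activation of at least 50% relative to the plate's high and low controls in the primary single-dose screen; inactive = activation below 50%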;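 also: compound incubated with DTT at 0.8 mM final as the reducing agent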
L major viab = Leishmania major promastigote growth inhibition | Leishmania major promastigotes, resazurin fluorescence viability | inhibition, % at 10 µM | 200,000 compounds, 9% hits | AID 1063;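 also: promastigotes grown with compound for 44 hours at 28 °C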
The depositor's hits bear a star; x = no result given. The sample as a whole holds a higher share of hits than the screen did. Rule as the data show it, unless noted: active = inhibition above about 50%; inactive = the rest.

SMILES	PfG6PD inh	G6PDH counter	Diaphorase inh	Diaphorase act	Redox H2O2 prof	L major viab
CCCCOc1ccc(CSC2=NCCN2)cc1[N+](=O)[O-]	-6	5	10	0.9	1	95*
Cc1ccc(CNC(=O)CCS(=O)(=O)c2ccc(Cl)cc2)cc1	-12	1	8	0.9	0	-6
COc1ccccc1CN1C(=NC(=O)C2CCCCC2)SC2CS(=O)(=O)CC21 (centres undefined)	-9	x	x	x	x	x
CCCCN1C(=S)NC[C@@H]1Cc1ccccc1	-14	8	10	0.9	1	2
O=C1CC(c2ccccc2F)c2cc3c(cc2N1)CCC3 (centres undefined)	5	6	10	0.9	-4	97*
CCOc1ccc(S(=O)(=O)N/N=C(\C)C2CCCCC2)cc1	9	5	-1	1	0	55*
O=C(O)CCC(=O)Nc1ccc(Cc2ccc(NC(=O)CCC(=O)O)c(O)c2)cc1O	-2	-3	-5	1.1	0	-6
CCOC(=O)C1(Cc2ccc(Cl)cc2)CCN(C(=O)c2ccoc2)CC1	9	2	17	0.8	-2	53*
CC(Cc1cccnc1)NC(=O)c1cc(COc2ccc(F)cc2Cl)on1 (centres undefined)	-10	x	x	x	x	x
Cc1ccc(NC(=O)C2CC(=O)N/C(=N/N=C/c3ccco3)S2)cc1 (centres undefined)	-23	-12	2	1	0	58*
COc1ccc([N+](=O)[O-])cc1NC(=O)c1cn(-c2ccc(Cl)cc2)c(=O)c2ccccc12	1	1	4	1	0	60*
Clc1cccc(Nc2nc(-c3cccnc3)cs2)c1	43	20	x	x	-1	54*
Cc1c(C(=O)N/N=C/C(C)C)[nH]c2ccc([N+](=O)[O-])cc12	6	3	5	1	-1	51*
CCOC(=O)C1CC(c2ccccc2)=NN1c1ccccc1 (centres undefined)	19	x	x	x	x	x
Cc1cc(C(=O)COC(=O)c2ccc(N)c([N+](=O)[O-])c2)c(C)n1Cc1ccc2c(c1)OCO2	16	x	x	x	x	x
CSc1nc2[nH]c(=O)n(O)c(=O)c2n1Cc1ccccc1	-21	x	x	x	x	x
CCOC(=O)N1CCC(N2C(=O)c3ccccc3C2Nc2cc(OC)c(OC)c(OC)c2)CC1 (centres undefined)	47	6	19	0.8	0	1
c1cc2ccc3ccc(CN4CCOCC4)c4ccc(c1)c2c34	16	4	12	0.9	5	4
CCOC(=O)C1=C(O)/C(=C/c2ccc(OCC(=O)O)c(OCC)c2)SC1=Nc1ccc(C)cc1	-8	15	62*	0.4	0	4
O=C(OCc1c(F)cccc1Cl)c1cccnc1Cl	-5	x	x	x	x	x
O=C(CN1C(=O)CSc2ncccc21)Nc1ccccc1F	-7	x	x	x	x	x
CCOC(=O)c1ccc(NC(=S)N(CCCN2CCCCCC2)Cc2ccco2)cc1	12	6	15	0.8	-1	100*
Cc1cc(=O)oc2cc(OCc3ccc(C(=O)N4CCN(c5ccccc5)CC4)cc3)ccc12	11	-4	18	0.8	x	65*
Cc1cc(N2CCOCC2)ccc1/C=C\[N+](=O)[O-]	14	-1	12	0.9	0	70*
O=C1N(CCCN2C(=O)C3(OCCO3)c3ccccc32)c2ccccc2C12OCCO2	0	3	11	0.9	0	11
SMILES	PfG6PD inh	G6PDH counter	Diaphorase inh	Diaphorase act	Redox H2O2 prof	L major viab
CN1C(=O)/C(=C/c2ccccc2OCc2ccccc2F)NC1=S	1	0	26	0.7	-4	62*
CCCNC(=O)c1ccc(N2CCC3(CC2)CC(c2ccccc2)=NO3)c([N+](=O)[O-])c1	3	x	x	x	x	x
C/C(=N/NC(=O)c1cc(O)c(O)c(O)c1)c1ccc([N+](=O)[O-])cc1	38	9	75*	0.2	0	-13
COc1ccccc1NS(=O)(=O)c1ccc(N/N=C/c2ccccc2OCC(=O)O)c([N+](=O)[O-])c1	-6	6	15	0.9	0	-1
Cc1ccc(OCCCNCCO)c(Br)c1	4	5	-4	1	0	73*
CCOc1cccc2sc(Nc3nc4ccc(NC(C)=O)cc4s3)nc12	4	2	3	1	0	80*
CC(Nc1nc(N2CCCCC2)nc2ccccc12)c1ccccc1 (centres undefined)	-10	10	2	1	1	100*
COc1ccc(N2C(=O)c3ccccc3NC2c2cccnc2)cc1 (centres undefined)	2	11	5	0.9	0	59*
CCOC(=O)C(CC)(CC)C(=O)/C=C/c1cccc(Br)c1	15	x	x	x	2	100*
Nc1ncnc2c1ncn2[C@@H]1O[C@H](CNC(=O)[C@@H](N)Cc2ccc(C(F)(F)F)cc2)[C@@H](O)[C@H]1O	2	x	x	x	x	x
CCOC(=O)C1(Cc2cccc(F)c2)CCN(Cc2cnn(CC)c2C)CC1	-2	15	x	x	0	69*
CSCCC(NC(=O)c1ccc([N+](=O)[O-])cc1Cl)C(=O)OCC(=O)NC1CCCC(C)C1C (centres undefined)	2	0	22	0.8	0	60*
O=C1C(CO)C(CO)C(CO)C1CO (centres undefined)	-5	x	x	x	x	x
CN(C)c1ccc2c(O)cc(=O)n(C)c2c1	39	7	60*	0.4	1	4
COc1ccc(NS(=O)(=O)c2ccc(N3CCCC3)c(N)c2)cc1	-7	x	x	x	x	x
CN(C(=O)c1cccc(NC(=O)Cc2cccc(NC(=O)C3CCCN(C(=O)C4CCCCC4)C3)c2)c1)C1CCC1 (centres undefined)	6	x	x	x	x	x
CCC(C)c1ccc(OCCn2ccnc2)cc1 (centres undefined)	3	5	6	0.9	-1	60*
O=C(c1ccc(Cn2c(=O)[nH]c3ccccc3c2=O)cc1)N1CCN(c2ccc(Cl)cc2)CC1	-12	4	29	0.7	0	96*
O=S(=O)(NCc1cccnc1)c1cccc2cccnc12	9	1	12	0.9	4	0
O=[N+]([O-])c1cccc(-c2cc3cccc[n+]3cc2-c2cccc([N+](=O)[O-])c2)c1	-6	-1	19	0.8	0	0
COC(=O)CC1C(=O)NCCN1C(=O)CSc1nc2ccccc2s1 (centres undefined)	39	1	12	0.9	0	-5
N#C/C(=C\c1c(N2CCCCC2)nc2ccccn2c1=O)C(=O)NC1CCS(=O)(=O)C1 (centres undefined)	9	15	20	0.8	0	56*
Cc1ccc(OCCNC(=O)c2cc(C(=O)NCCOc3ccc(C)cc3)cc([N+](=O)[O-])c2)cc1	0	-8	9	0.9	0	99*
Cc1cccc2nc(CSc3nc4ccccc4o3)cn12	3	1	11	0.9	1	64*
O=C(NCc1ccccn1)C1CCCCC1	4	-4	-13	1.1	-1	5
